Experimental data published in ChEMBL document CHEMBL1143930, “S-Euglobals: biomimetic synthesis, antileishmanial, antimalarial, and antimicrobial activities” (Bioorg Med Chem, 2008).
In brackets after ≈: the same amount, converted by molar mass. Activity calls are given as the source filed them. No cut-off for these calls is given here.

Key:
[1] = tested on: Candida albicans; assay: Antifungal activity against Candida albicans; type: functional, organism-based
In short: (§1)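 Modified NCCLS broth microdilution. Samples in DMSO were serially diluted in 0.9% saline and tested in duplicate. Inocula were matched to the 0.5 McFarland standard by absorbance at 630 nm, then diluted in broth. Growth, solvent and media controls were included. Plates were read at 630 nm before and after incubation, and IC50 was taken from percent growth versus concentration.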

[2] = Cytotoxicity against pig LLC-PK11 cells by neutral red assay up to 25 ug/mL; type: cell-based, Sus scrofa
In short: (§2)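 Cells were seeded at 25,000 per well and incubated 24 h. Test samples were added at a range of concentrations, followed by a further 48 h incubation. Viable cells were quantified by Neutral Red uptake, and IC50 was read from dose curves of percent growth versus concentration.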

[3] = tested on: BT-549; assay: Cytotoxicity against human BT549 cells by neutral red assay; type: functional, cell-based; in short: as §2
[4] = tested on: SK-OV-3; assay: Cytotoxicity against human SK-OV3 cells by neutral red assay up to 25 ug/mL; type: functional, cell-based; in short: as §2
[5] = tested on: KB; assay: Cytotoxicity against human KB cells by neutral red assay up to 25 ug/mL; type: functional, cell-based; in short: as §2
[6] = tested on: Vero; assay: Cytotoxicity against african green monkey Vero cells by neutral red assay; type: cell-based; settings: chlorocebus sabaeus; in short: as §2
[7] = tested on: Leishmania donovani; assay: Antileishmanial activity against Leishmania donovani promastigotes after 48 hrs by Alamar blue assay; type: functional, organism-based
In short: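 L. donovani promastigotes were grown in RPMI 1640 with 10% fetal calf serum at 26 C. A 3-day-old culture was diluted to 5 × 10^5 promastigotes/mL, and drug dilutions were made directly in the cell suspension. After 48 h at 26 C, growth was read by Alamar Blue fluorescence (ex 544/em 590 nm). IC50 and IC90 came from percent growth versus concentration curves.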

[8] = tested on: Cryptococcus neoformans; assay: Antifungal activity against Cryptococcus neoformans; type: functional, organism-based; in short: as §1
[9] = tested on: Aspergillus fumigatus; assay: Antifungal activity against Aspergillus fumigatus; type: functional, organism-based; in short: as §1
[10] = tested on: SK-MEL; assay: Cytotoxicity against human SKMEL cells by neutral red assay up to 25 ug/mL; type: functional, cell-based; in short: as §2
[11] = tested on: Vero; assay: Cytotoxicity against african green monkey Vero cells by neutral red assay up to 25 ug/mL; type: cell-based; settings: chlorocebus sabaeus; in short: as §2
[12] = tested on: Staphylococcus aureus; assay: Antibacterial activity against methicillin-resistant Staphylococcus aureus; type: functional, organism-based
In short: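 Modified NCCLS broth microdilution. Samples in DMSO serially diluted in 0.9% saline, tested in duplicate. Inoculum set against 0.5 McFarland standard by absorbance at 630 nm, then diluted in broth. Growth, solvent and media controls included. Plates read at 630 nm before and after incubation. IC50 from percent growth vs concentration; MIC = lowest concentration with no detectable growth.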

[13] = tested on: BT-549; assay: Cytotoxicity against human BT549 cells by neutral red assay up to 25 ug/mL; type: functional, cell-based; in short: as §2
[14] = tested on: KB; assay: Cytotoxicity against human KB cells by neutral red assay; type: functional, cell-based; in short: as §2
[15] = tested on: SK-MEL; assay: Cytotoxicity against human SKMEL cells by neutral red assay; type: functional, cell-based; in short: as §2
[16] = Cytotoxicity against pig LLC-PK11 cells by neutral red assay; type: cell-based; settings: Sus scrofa; in short: as §2
[17] = tested on: SK-OV-3; assay: Cytotoxicity against human SK-OV3 cells by neutral red assay; type: functional, cell-based; in short: as §2

Row | SMILES | Activity [1] | Activity [2] | IC50 [3] [µg/mL] | Activity [4] | Activity [5] | IC50 [6] [µg/mL] | IC50 [7] [µg/mL] | Activity [8] | Activity [9] | Activity [10] | Activity [11] | IC50 [12] [µg/mL] | IC90 [7] [µg/mL] | Activity [13] | IC50 [14] [µg/mL] | Activity [7] | IC50 [15] [µg/mL] | MIC [12] [µg/mL] | IC50 [16] [µg/mL] | IC50 [17] [µg/mL]
1 | CC(C)CC(=O)c1c(O)c2c(c(C(=O)CC(C)C)c1O)O[C@@]1(CO)[C@@H](C2)C[C@H]2C[C@@H]1C2(C)C | inactive | Not Active | 25 (≈ 54.5 µM) | inactive | inactive | > 25 | 24 (≈ 52.3 µM) | inactive | inactive | inactive |  |  |  |  |  |  |  |  |  | 
2 | CC(C)CC(=O)c1c(O)c(C=O)c2c(c1O)C[C@H]1C[C@H]3C[C@H](C3(C)C)[C@@]1(C)O2 [EUGLOBAL G2] |  |  |  |  |  |  | 3.6 (≈ 9.31 µM) |  |  |  |  |  |  |  |  |  |  |  |  | 
3 | CC(C)CC(=O)c1c(O)c(C=O)c(O)c2c1O[C@@]1(CO)[C@@H](C2)C[C@H]2C[C@@H]1C2(C)C | inactive | Not Active | 22.5 (≈ 55.9 µM) | inactive | inactive |  | 30 (≈ 74.5 µM) | inactive | inactive | inactive | Not Active | 10 (≈ 24.8 µM) |  |  |  |  |  |  |  | 
4 | CC(C)CC(=O)c1c(O)c(C=O)c2c(c1O)C[C@H]1C[C@H]3C[C@H](C3(C)C)[C@@]1(CO)O2 | inactive | Not Active | 23 (≈ 57.1 µM) | inactive | inactive |  | 18 (≈ 44.7 µM) | inactive | inactive | inactive | Not Active | 2.5 (≈ 6.21 µM) | 39 (≈ 96.9 µM) |  |  |  |  |  |  | 
5 | CC1(C)[C@H]2C[C@@H]3Cc4c(O)c(C=O)c(O)c(C=O)c4O[C@]3(CCO)[C@@H]1C2 | inactive | Not Active |  | inactive | inactive |  | 22 (≈ 61 µM) | inactive | inactive | inactive | Not Active |  |  | inactive |  |  |  |  |  | 
6 | CC1(C)[C@H]2[C@@H]1CC[C@@H]1Cc3c(O)c(C=O)c(O)c(C=O)c3O[C@@]12C | inactive | Not Active | > 25 | inactive |  |  | 20 (≈ 60.5 µM) | inactive | inactive | inactive | Not Active |  | 40 (≈ 121 µM) |  | 20 (≈ 60.5 µM) |  |  |  |  | 
7 | CC(C)CC(=O)c1c(O)c2c(c(C(=O)CC(C)C)c1O)O[C@@]1(CC2)[C@H]2CC[C@H](C2)C1(C)C | inactive | Not Active |  | inactive | inactive |  |  | inactive | inactive | inactive | Not Active |  |  | inactive |  | inactive |  |  |  | 
8 | CC(C)CC(=O)c1c(O)c2c(c(C(=O)CC(C)C)c1O)O[C@]1(C)C[C@@H]3[C@H](C[C@@H]1C2)C3(C)C | inactive | Not Active |  | inactive | inactive |  |  | inactive | inactive | inactive | Not Active |  |  | inactive |  | inactive |  |  |  | 
9 | CC1(C)[C@H]2C[C@@H]3Cc4c(O)c(C=O)c(O)c(C=O)c4O[C@]3(CO)[C@@H]1C2 | inactive | Not Active | 25 (≈ 72.2 µM) | inactive |  |  |  | inactive | inactive |  | Not Active |  |  |  |  | inactive | 25 (≈ 72.2 µM) |  |  | 
10 | CC(C)CC(=O)c1c(O)c2c(c(C(=O)CC(C)C)c1O)O[C@@]1(CCO)[C@@H](C2)C[C@H]2C[C@@H]1C2(C)C | inactive | Not Active | > 25 | inactive | inactive |  |  | inactive | inactive | inactive | Not Active |  |  |  |  | inactive |  |  |  | 
11 | CC(C)CC(=O)c1c(O)c2c(c(C(=O)CC(C)C)c1O)O[C@]1(CC2)CC[C@@H]2C[C@H]1C2(C)C | inactive | Not Active |  | inactive | inactive |  |  | inactive | inactive | inactive | Not Active |  |  | inactive |  | inactive |  |  |  | 
12 | O=C(O)c1cn(C2CC2)c2cc(N3CCNCC3)c(F)cc2c1=O [CIPROFLOXACIN] |  |  |  |  |  |  |  |  |  |  |  |  |  |  |  |  |  | 0.25 (≈ 0.754 µM) |  | 
13 | COc1cccc2c1C(=O)c1c(O)c3c(c(O)c1C2=O)C[C@@](O)(C(=O)CO)C[C@@H]3O[C@H]1C[C@H](N)[C@H](O)[C@H](C)O1 [DOXORUBICIN] |  |  | 0.6 (≈ 1.1 µM) |  |  |  |  |  |  |  |  |  |  |  | 0.9 (≈ 1.66 µM) |  | 0.6 (≈ 1.1 µM) |  | 0.5 (≈ 0.92 µM) | 0.75 (≈ 1.38 µM)
14 | N=C(N)c1ccc(OCCCCCOc2ccc(C(=N)N)cc2)cc1 [PENTAMIDINE] |  |  |  |  |  |  | 1.2 (≈ 3.52 µM) |  |  |  |  |  | 6 (≈ 17.6 µM) |  |  |  |  |  |  | 
15 | CC(C)CC(=O)c1c(O)c2c(c(C(=O)CC(C)C)c1O)O[C@@]1(C)[C@H](CC[C@H]3[C@@H]1C3(C)C)C2 | inactive | Not Active |  | inactive | inactive |  |  | inactive | inactive | inactive | Not Active |  |  | inactive |  | inactive |  |  |  | 
16 | CC(C)CC(=O)c1c(O)c(C=O)c(O)c2c1O[C@@]1(CCO)[C@@H](C2)C[C@H]2C[C@@H]1C2(C)C | inactive |  | > 25 |  |  | > 25 | 32 (≈ 76.8 µM) | inactive | inactive | inactive |  | 5 (≈ 12 µM) |  |  | > 25 |  |  |  | > 25 | > 25
17 | CC(C)CC(=O)c1c(O)c(C=O)c2c(c1O)C[C@H]1CC[C@H]3[C@H](C3(C)C)[C@@]1(C)O2 | inactive |  | > 25 |  | inactive |  | 2.4 (≈ 6.21 µM) | inactive | inactive | inactive | Not Active |  | 8 (≈ 20.7 µM) |  |  |  |  |  | > 25 | > 25
18 | C[C@@H]1[C@H](O)[C@@H](C)/C=C/C=C/C=C/C=C/C=C/C=C/C=C/[C@H](O[C@@H]2O[C@H](C)[C@@H](O)[C@H](N)[C@@H]2O)C[C@@H]2O[C@](O)(C[C@@H](O)C[C@@H](O)[C@H](O)CC[C@@H](O)C[C@@H](O)CC(=O)O[C@H]1C)C[C@H](O)[C@H]2C(=O)O [AMPHOTERICIN B] |  |  |  |  |  |  | 0.19 (≈ 0.206 µM) |  |  |  |  |  | 0.36 (≈ 0.39 µM) |  |  |  |  |  |  | 
19 | CC(C)CC(=O)c1c(O)c2c(c(C(=O)CC(C)C)c1O)O[C@@]1(C)[C@@H](C2)C[C@H]2C[C@@H]1C2(C)C | inactive | Not Active |  | inactive | inactive |  |  | inactive | inactive | inactive | Not Active |  |  | inactive |  | inactive |  |  |  | 
